# Assay outcomes as filed in PubChem BioAssay.
# PAD4 inh = inhibitors of human PAD4 | Q9UM07 | inhibition, % at 6.36 µM | recombinant PAD4, RCA probe fluorescence polarization | actives 0.41% (n = 330,000) | AID 485272;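 active = percent inhibition above a cutoff equal to the mean of all tested compounds plus 3 SD, cut at about 15% in these data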;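 also: 0% = PAD4 with RCA probe and DMSO and 100% = probe without PAD4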
# Target sequence (Q9UM07 whole entry, looked up): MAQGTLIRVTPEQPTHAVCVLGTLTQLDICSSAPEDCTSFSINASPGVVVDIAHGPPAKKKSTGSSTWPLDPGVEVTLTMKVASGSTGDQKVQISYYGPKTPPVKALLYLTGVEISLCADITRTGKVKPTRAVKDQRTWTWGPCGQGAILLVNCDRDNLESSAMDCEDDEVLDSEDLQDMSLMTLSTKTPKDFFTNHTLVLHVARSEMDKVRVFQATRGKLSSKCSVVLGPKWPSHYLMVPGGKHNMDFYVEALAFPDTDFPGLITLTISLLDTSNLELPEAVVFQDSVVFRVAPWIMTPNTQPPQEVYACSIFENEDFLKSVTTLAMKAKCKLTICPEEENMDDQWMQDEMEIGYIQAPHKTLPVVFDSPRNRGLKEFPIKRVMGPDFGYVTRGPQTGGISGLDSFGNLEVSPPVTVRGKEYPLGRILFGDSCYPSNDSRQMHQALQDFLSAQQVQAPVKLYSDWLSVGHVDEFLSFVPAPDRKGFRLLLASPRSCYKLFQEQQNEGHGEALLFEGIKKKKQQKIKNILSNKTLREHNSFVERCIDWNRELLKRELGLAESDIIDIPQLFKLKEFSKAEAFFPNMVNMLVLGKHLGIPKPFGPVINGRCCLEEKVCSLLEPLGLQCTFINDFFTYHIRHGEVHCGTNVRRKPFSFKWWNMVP
# RBBP9 inhibitor = inhibitors of human serine hydrolase RBBP9; inhibition, % at 7.94 µM; O75884; AID 1515; actives 0.2% (n = 220,000); recombinant RBBP9, FP-Rh probe fluorescence polarization;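 active = inhibition above the campaign mean of all tested compounds plus 3 SD, cut at about 14% in these data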;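 also: plate controls were DMSO wells with RBBP9 for no effect and wells lacking RBBP9 protein for full effect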
#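 Test system: recombinant human RBBP9; Timing: 30 min then 45 min, 25 °C; Detection: fluorescence polarization; Control set: RBBP9 with DMSO as uninhibited control, no-protein wells as full inhibition; Compound dosing: one concentration, 7.94 µM nominal, 0.794% DMSO; Probe or stimulus: FP-Rh activity-based probe, 375 nM before mixing.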
# PME-1 inh = blocks human protein phosphatase methylesterase 1. Q9Y570. recombinant PME-1, FP-Rh probe fluorescence polarization. inhibition, % at 5.9 µM. actives 0.53% (n = 320,000);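 active = inhibition above the campaign mean of all compounds plus 3 SD, cut at about 26% in these data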;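 also: competitive labeling of PME-1 active site by serine hydrolase directed probe; 0% = PME-1 with DMSO and 100% = wells lacking PME-1 enzyme; inhibitors block probe labeling so polarization falls and inhibition rises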
# GSTO1 inh = GSTO1 inhibition, counter-screen for RBBP9 inhibitors | actives 1.1% (n = 300,000) | inhibition, % at 5.96 µM | AID 1974 | recombinant GSTO1, activity-based probe fluorescence polarization;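 active = inhibition above the campaign mean inhibition plus 3 SD, cut at about 35% in these data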;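 also: 0% = GSTO1-1 with DMSO and 100% = wells lacking GSTO1-1 enzyme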
# PRMT1 inh = PRMT1 (human) inhibition, primary screen. AID 652257. inhibition, % at 2.79 µM. actives 1.3% (n = 370,000). Q99873. recombinant PRMT1, activity-based probe fluorescence polarization;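 active = inhibition above about 21% made by adding two undisclosed values, limit read from the data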
# Fam108B counter = Fam108B inhibition, counter-screen for RBBP9 inhibitors; recombinant Fam108B, FP-Rh probe fluorescence polarization; inhibition, % at 9.51 µM; actives 0.33% (n = 300,000);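 active = inhibition above the screen mean inhibition plus 3 SD, computed separately per campaign, cut at about 18% in these data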;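 also: inhibitors lower polarization as less probe binds the enzyme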
# GSTO1 confirm = GSTO1 (human) inhibition, confirmation; inhibition, % at 5.96 µM; shares compounds with GSTO1 inh; recombinant GSTO1, probe fluorescence polarization; actives 54% (n = 2,400); AID 2176;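 active = inhibition above the primary screen's cutoff, its mean inhibition plus 3 SD, cut at about 35% in these data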;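 also: loss of polarization as inhibitors block binding of rhodamine sulfonate ester activity probe; 0% = GSTO1 with DMSO and 100% = wells lacking GSTO1 enzyme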
# GSTO1 recomb ABPP = blocks recombinant human glutathione S-transferase omega 1. shares compounds with GSTO1 inh. inhibition, % at 1 µM. actives 30% (n = 130). AID 463110. recombinant GSTO1, gel ABPP SE-Rh probe fluorescence;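 active = inhibition of the enzyme GSTO1 above about 75%, limit read from the data; inactive = inhibition below that limit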
# An asterisk follows results filed as active; · = no result shown. Hits are enriched below; roughly 2.3% of the tested compounds scored in any of these assays.
SMILES,PAD4 inh,RBBP9 inhibitor,PME-1 inh,GSTO1 inh,PRMT1 inh,Fam108B counter,GSTO1 confirm,others
COc1ccc(CCNCC(O)COc2cccc(Br)c2)cc1 (centres undefined),1.6,-1.5,4.4,-3.3,-4.5,-1.1,·,
Oc1cccc(C=Nc2cccc3ccccc23)c1O,-4.7,·,3.0,88.1*,38.3*,4.6,9.9,
N#CC(=C=[N-])c1nc2ccccc2nc1-[n+]1ccccc1,-4.3,-9.7,-0.1,64.0*,-3.6,3.3,36.5*,
CC(C)c1ccc(NS(=O)(=O)c2ccc3c(c2)oc(=O)n3C)cc1,-1.2,·,5.0,65.4*,-1.0,-0.4,65.0*,
Cc1ccc(C(=O)c2coc3cc([N+](=O)[O-])c(O)c([N+](=O)[O-])c23)cc1,1.3,12.0,13.5,37.6*,26.5*,12.5,19.2,
Cc1cc(CNC(=O)C2(C(F)(F)F)C/C(=C\CCO)CCCO2)nn1C (centres undefined),1.6,·,3.9,-2.4,2.2,2.3,·,
C[n+]1cccc2ccc3c(c21)OC(N)=C(C#N)C3c1ccccc1 (centres undefined),-6.7,2.8,2.7,9.3,-3.9,1.4,·,
NC(=O)NC(=O)CC1S/C(=N/N=C/c2ccccc2)NC1=O (centres undefined),-1.3,-6.7,-9.7,4.1,13.0,-3.5,·,
COc1ccc(NC(=O)CSCc2cc(=O)n3nc(C4CC4)sc3n2)cc1,1.1,·,0.6,37.5*,-3.7,3.1,17.5,
C/C(=N\Nc1cc(C)nc(-c2ccccc2O)n1)c1ccccc1,-0.7,-8.3,-5.5,-3.7,-1.9,-4.1,·,
O=C(Oc1ccc(OC(=O)c2ccco2)c(S(=O)(=O)c2ccc(Br)cc2)c1)c1ccco1,3.1,-4.1,-0.5,48.9*,·,0.8,4.4,
O=c1c2ccccc2[nH]c2ccc(O)cc12,-2.2,·,-4.2,45.7*,11.2,8.2,20.7,
Oc1ccc(-c2cn3ccccc3n2)cc1O,-0.1,·,-5.5,43.1*,3.8,-1.8,3.9,
CC(=O)Nc1ccc(C2=NNC(=Nc3cccc(S(=O)(=O)N(C)C)c3)SC2)cc1,-5.3,4.2,10.7,-0.8,·,-5.2,·,
Nc1nc2c(s1)CCc1c-2cnn1-c1ccccc1,40.4*,10.5,11.8,72.3*,·,14.2,70.7*,
COc1ccc(NC2CCCN(Cc3cccc4cnccc34)C2)cc1OC (centres undefined),-7.6,·,0.9,3.4,1.4,-1.8,·,
CCCNc1nc(-c2cc(C(=O)Nc3ccccc3)on2)cc(C(C)C)n1,-2.3,·,-8.6,-4.0,-1.8,-8.0,·,
O=C(CCl)N1CCN(CC(=O)N2CCCC2)CC1,2.4,·,-6.1,81.7*,-3.4,1.0,80.5*,GSTO1 recomb ABPP=40.0
O=C(Nc1ccccc1C(F)(F)F)c1ccccc1Br,0.7,0.6,-3.6,2.8,0.7,3.9,·,
O=C(Nc1nnc([C@@H]2C[C@H](O)[C@@H](CO)O2)s1)Nc1ccc(F)cc1F,·,·,·,·,-3.3,·,·,
COc1cc(-c2cc(=O)c3c(O)c(OC)c(OC)c(O)c3o2)ccc1O,-4.8,1.6,5.6,41.5*,4.4,4.8,8.1,
CCN1CCN(c2nc(S(=O)(=O)c3ccc(C)cc3)c(Cl)s2)CC1,-1.6,1.5,1.2,0.8,-1.3,-1.6,·,
COc1ccc(CCNC(=O)c2noc(C(C)C)c2[N+](=O)[O-])cc1OC,0.1,·,-4.3,38.8*,2.8,-5.6,30.4,
c1ccc2c(c1)CCN2CCN1CCc2ccccc21,-7.0,6.3,-1.2,3.5,-1.2,2.7,·,
COC(=O)C1Cc2c([nH]c3ccccc23)C2(CCN(Cc3ccccc3)CC2)N1 (centres undefined),2.0,·,11.3,61.7*,1.0,-0.2,4.3,
SMILES,PAD4 inh,RBBP9 inhibitor,PME-1 inh,GSTO1 inh,PRMT1 inh,Fam108B counter,GSTO1 confirm,others
C/C(=N\NC(=O)c1c(Cl)c(C)nn1C)c1cccc(NC(=O)c2cccc(F)c2)c1,-1.9,·,2.1,-4.9,-1.6,-1.8,·,
Cc1ccc(NC(=O)C2(NC(=O)c3cccc(N4C(=O)CSC4c4ccccc4)c3)CCCCC2)cc1 (centres undefined),-2.7,-6.9,-8.8,-7.5,-0.2,2.2,·,
Cc1cc2cc(CNC(=O)CCC(=O)O)ccc2n1C,3.9,-0.7,-1.9,2.5,1.5,0.5,·,
Cc1ccn2cc(-c3ccc(O)c(O)c3)nc2c1,-1.5,·,-4.5,60.0*,18.1,8.1,11.8,
Nc1ccc(N2CCCCC2)cc1N1CCCCC1,-25.2,-0.3,5.6,56.9*,5.9,1.2,6.6,
COc1ccc(N(Cc2cc(=O)[nH]c3ccccc23)C(=O)CCl)cc1,5.9,·,-0.5,79.1*,-3.4,-3.0,94.5*,GSTO1 recomb ABPP=44.0
O=C(Nc1nccs1)C1(C(=O)C2CC2)CC(c2ccccn2)=NO1 (centres undefined),·,·,·,·,2.5,·,·,
O=C(NCc1cccnc1)NC1(C(F)(F)F)Oc2ccccc2O1,-5.1,-3.4,7.0,41.4*,2.0,-0.7,2.4,
Cc1ccc(NC(=O)Cc2nc(CCl)cs2)cc1,-3.5,-2.6,0.8,58.1*,0.4,-0.9,94.6*,GSTO1 recomb ABPP=87.0*
CC(C)=NNc1cc([N+](=O)[O-])cc2c1C(=O)N(C)S2=O (centres undefined),-0.6,-9.5,2.2,31.4,13.3,1.1,·,
O=C(CSc1nnc(-c2c[nH]c3ccccc23)n1C1CC1)NC1CCS(=O)(=O)C1 (centres undefined),·,·,·,·,-1.6,·,·,
O=C(CCNS(=O)(=O)c1ccccc1)NNC(=O)COc1ccc(Cl)cc1,0.6,·,4.4,·,1.5,·,·,
Cc1cc(=O)oc2cc(NC(=O)c3ccnn3C)ccc12,3.9,·,-1.6,4.9,·,-3.0,·,
CCN(Cc1ccc(OC)c(F)c1)C(=O)CCl,-4.9,-5.4,-2.5,98.3*,-0.8,2.1,100.7*,GSTO1 recomb ABPP=47.0
COc1ccc(NC(=O)COc2ccc(/C=N/O)cc2OC)cc1,2.0,1.1,-2.8,3.5,-3.9,5.8,·,
Cc1ccc(C(=O)NNc2cc(N3CCCC3)nc(N3CCCC3)n2)cc1,8.1,10.3,-1.8,48.6*,·,1.9,71.6*,
CC1=C(C)/C(=N\OS(=O)(=O)c2ccc(C)cc2)C=CC1=O,-1.0,-3.5,4.8,44.5*,23.7*,1.5,7.0,
C1=CC2=NC34CCCCC3CC3=C(CCCC3)N4C2=CC1=NC1CCCCC1 (centres undefined),6.5,·,8.9,76.3*,·,0.2,8.3,
COc1ccc(C(C)=O)cc1CN1C(=O)NC2(CCCCCC2)C1=O,2.1,-2.2,-4.8,4.3,-1.6,3.3,·,
COc1cc2c(cc1NC(=O)CSc1nnc(Cc3cccs3)n1C)oc1ccccc12,1.9,-7.0,4.4,45.9*,-0.5,-3.8,26.4,
C=CCN1C(=O)NC(c2ccccc2)(C(F)(F)F)S/C1=C(\C#N)c1nnc(N2CCOCC2)n1-c1ccccc1 (centres undefined),1.2,-4.4,-0.1,42.9*,-4.0,0.1,57.5*,
O=C(CSc1nnc(-c2ccc(Cl)cc2Cl)n1C1CCCCC1)NC1CCS(=O)(=O)C1 (centres undefined),-11.8,2.1,0.8,45.1*,-4.5,-3.4,4.3,
